Screens from PubChem BioAssay.
V1aR counter = agonists of human V1a receptor, primary screen, counter-screen for OXTR agonist project, fluorescence, CHO-V1R cells; 0.25% of 320,000 active; Fluo-8 calcium fluorescence, agonist mode; 0% DMSO, 100% 3 nM vasopressin; Vasopressin V1a receptor (Homo sapiens), P37288; activation, % at 3 µM; AID 2797, 2010;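 active = activation above the mean activation of all tested compounds plus 3 SD, per screening run, cut at about 20% in these data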;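 also: signal is peak over basal fluorescence ratio across a 100 second FLIPR read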
Target sequence (P37288 whole entry, looked up): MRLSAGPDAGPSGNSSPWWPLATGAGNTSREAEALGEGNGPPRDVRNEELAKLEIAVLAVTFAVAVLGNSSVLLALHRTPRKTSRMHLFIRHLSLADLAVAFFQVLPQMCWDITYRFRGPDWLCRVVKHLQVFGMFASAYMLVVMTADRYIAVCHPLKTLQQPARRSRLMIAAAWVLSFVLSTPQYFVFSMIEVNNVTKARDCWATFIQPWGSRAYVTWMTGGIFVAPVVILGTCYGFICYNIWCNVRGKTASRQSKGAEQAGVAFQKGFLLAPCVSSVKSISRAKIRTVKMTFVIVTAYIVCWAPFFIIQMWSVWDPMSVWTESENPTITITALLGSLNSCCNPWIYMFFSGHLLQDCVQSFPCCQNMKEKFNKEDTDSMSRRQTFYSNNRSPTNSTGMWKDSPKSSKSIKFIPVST
TRPML3 ag = human TRPML3 channel agonists, primary screen, cell-based, HEK293 TRPML3-YFP, Fluo-8 calcium fluorescence, 3 µM | activation, % at 3 µM | Mucolipin-3 (Homo sapiens), Q8TDD5 | 0.29% of 220,000 active | 100% = the carbachol control signal | AID 1448, 2008;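 active = activation above its plate's cutoff, the mean activation of the plate's test wells plus 3 SD, cut at about 12% in these data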
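Material: TRPML3-YFP stable HEK293 cells | Dosing: One concentration, 3 µM nominal, 0.3% DMSO | Timing: 125 s total fluorescence read per well | Technique: Fluo-8 calcium dye fluorescence, ex 470-495, em 515-575 nm | Measure: Percent activation from peak-to-basal fluorescence ratio, scaled between DMSO and carbachol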
OXTR ag = human OXTR agonists, primary screen, fluorescence, CHO-OTR cells, Fluo-8 calcium. Oxytocin receptor (Homo sapiens), P30559. Fluo-8 calcium fluorescence; normalized: DMSO 0%, oxytocin 100%. activation, % at 3 µM. 0.32% of 320,000 active. AID 2435, 2010;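 active = activation above the mean of all tested compounds plus 3 SD, cutoff set per screening run, cut at about 20% in these data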;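 also: peak over basal fluorescence ratio from a 100 s FLIPR kinetic read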
zfTRPN1 agonist = zebrafish TRPN1 channel agonists, primary screen, cell-based, HEK293, calcium fluorescence. transient receptor potential cation channel N1 (TRPN1/NompC), Danio rerio. activation, % at 3 µM. HEK293 zebrafish TRPN1-YFP, Fluo-8 calcium fluorescence; 100% = response to 87 µM carbachol. 0.18% of 220,000 active;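 active = activation above its plate's cutoff, the mean activation of test wells on that plate plus 3 SD, cut at about 19% in these data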
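Material: zebrafish TRPN1-YFP in HEK293 cells; Doses: single test compound dose, 3 µM nominal, 0.3% DMSO; Timing: dye loading 1 h at 37 °C, then 30 min room temperature; Technique: intracellular calcium fluorescence with Fluo-8; Benchmarks: high carbachol 87 µM, low DMSO alone.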
OXTR potentiator = human OXTR potentiators, primary screen, fluorescence, CHO-OTR cells, Fluo-8 calcium. Oxytocin receptor (Homo sapiens), P30559. Fluo-8 calcium fluorescence, potentiator mode; 0% = oxytocin EC15, 100% = EC100. activation, % at 3 µM. 0.061% of 320,000 active. AID 2445, 2010;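 active = activation above that plate's cutoff, the mean activation of tested compounds plus 3 SD, cut at about 6.6% in these data, passing the limit was not always enough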
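Measured by – Fluo-8 calcium dye fluorescence · Test system – human OTR in CHO cells · Dosing – one concentration, 3.0 µM compound · Controls – EC15 oxytocin alone as 0%, 75 nM oxytocin as 100% · Evaluation – normalized max/min fluorescence ratio, % activation · Timing – 6 min pre-incubation, 100 s read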
Large screens that a line does not name were inactive. Compounds with a hit are over-represented: about 0.55% of the library has one in this group of screens.

COc1cc(Cl)c(C)cc1NC(=O)CC1SC(N2CCOCC2)=NC1=O (stereo unspecified)	none (no result: TRPML3 ag, zfTRPN1 agonist)
NC(=O)CC[C@@H]1NC(=O)C(Cc2ccc(O)cc2)NC(=O)c2cc([N+](=O)[O-])cc(F)c2NCCC[C@@H](C(N)=O)NC1=O (stereo partly specified)	none (no result: V1aR counter, OXTR ag, OXTR potentiator)
Cc1nn(CC(=O)NC(=O)c2ccccc2)c(C)c1[N+](=O)[O-]	none (no result: TRPML3 ag, zfTRPN1 agonist)
CCOC(=O)CC1C(=O)NCCN1C(=O)c1cc2c(=O)n3cccc(C)c3nc2s1 (stereo unspecified)	none
O=C(Nc1ccccc1)C1=C[C@@H](c2coc3ccccc3c2=O)C[C@@H](OCCCCO)O1	none
COc1ccc(N=CC2=C(Nc3ccc(OC)cc3)c3c(C)nn(-c4ccccn4)c3CC2)cc1	V1aR counter 21
CCc1ccc(NC(=O)C(C)OC(=O)/C=C/c2ccc(O)c(OC)c2)cc1 (stereo unspecified)	V1aR counter 34, OXTR ag 45 (no result: TRPML3 ag, zfTRPN1 agonist)
CN1CCS/C1=C\C=C1/SC(=S)N(CC(=O)O)C1=O	zfTRPN1 agonist 31 (no result: V1aR counter, OXTR ag, OXTR potentiator)
FC(F)(F)c1cnc(NNC(=S)Nc2ccc(Cl)cc2)c(Cl)c1	TRPML3 ag 18, zfTRPN1 agonist 26
N#CNC(=Nc1cccc(F)c1)SCc1cccc(F)c1	TRPML3 ag 13
COc1ccccc1Nc1nnc(SCC(=O)c2c(N)n(C3CC3)c(=O)[nH]c2=O)s1	none (no result: TRPML3 ag, zfTRPN1 agonist)
O=C(NNC(=O)c1ccc[nH]1)c1cccc(C(F)(F)F)c1	none (no result: TRPML3 ag, zfTRPN1 agonist)
Oc1ccccc1C1CC(c2cccs2)=NC(c2cccc(Br)c2)N1 (stereo unspecified)	none
COc1cccc(NC(=O)Nc2nc(SC)ns2)c1	none (no result: TRPML3 ag, zfTRPN1 agonist)
CC(C)(C)C(=O)NC(=S)NNC(=O)c1sc2ccccc2c1Cl	V1aR counter 112, TRPML3 ag 23, OXTR ag 99, zfTRPN1 agonist 49
CCOC(=O)C(NC(=O)c1ccccc1)=C(C)C	none
Oc1ccc(C23CCCC2C2(CCCC2)c2ccc(O)cc2O3)c(O)c1 (stereo unspecified)	V1aR counter 28, OXTR ag 39 (no result: TRPML3 ag, zfTRPN1 agonist)
COc1cc2nc(/C=C/c3ccc(N(C)C)cc3)sc2cc1SC	OXTR ag 21
CC(=O)Nc1cccc(N/C(N)=N/c2nc(C)cc(C)n2)c1	none
CCCCC(=O)O	none (no result: TRPML3 ag, zfTRPN1 agonist)
Fc1ccc(NC(=S)NNc2ncc(C(F)(F)F)cc2Cl)c(F)c1	TRPML3 ag 14, zfTRPN1 agonist 23
N=c1n(Cc2ccc(Cl)cc2)c2ccccc2n1CC(O)COc1ccccc1 (stereo unspecified)	V1aR counter 25, OXTR ag 37
Cc1cc(C)cc(C(=O)Nc2ccc(N3CCN(C(=O)c4ccco4)CC3)cc2)c1	none (no result: TRPML3 ag, zfTRPN1 agonist)
CCOC(=O)C1CN(S(=O)(=O)c2ccc(C)cc2)CCN1S(=O)(=O)c1ccc(C)cc1 (stereo unspecified)	zfTRPN1 agonist 21
N#C/C(=C/c1ccccc1)C(=O)NCc1ccccc1	none
COc1ccc2cc(C(=O)N/N=C/c3sc4ccccc4c3O)ccc2c1	V1aR counter 35, OXTR ag 36
CC(=O)n1cc(N(C(=O)CCl)c2ccc([N+](=O)[O-])cc2)c2ccccc21	none
NC(=NCCc1ccccc1)NC(=O)c1cc(Cl)ccc1O	none (no result: TRPML3 ag, zfTRPN1 agonist)
CC(C)CSC1=NSC2=NC(=O)/C(=C\c3coc4ccccc4c3=O)C(=N)N12	V1aR counter 43, TRPML3 ag 13, OXTR ag 121, zfTRPN1 agonist 21
N#Cc1ccccc1NC(=O)COc1ccc2c(c1)OCO2	none (no result: TRPML3 ag, zfTRPN1 agonist)
COc1ccc(C(=O)NC(=S)NNC(=O)c2ccccc2C)cc1	V1aR counter 60, OXTR ag 58 (no result: TRPML3 ag, zfTRPN1 agonist)
CCCCc1ccc(N/C(N)=N/c2nc(C)cc(C)n2)cc1	V1aR counter 62, TRPML3 ag 80, OXTR ag 58, zfTRPN1 agonist 109
COC(=O)c1ccc(NC(=O)CN2C(=O)CC(C)S(=O)(=O)c3ccccc32)cc1 (stereo unspecified)	none (no result: TRPML3 ag, zfTRPN1 agonist)
CCCOc1ccc(C(=O)NNC(=S)NC(=O)c2cc(-c3ccc(Cl)cc3)nc3ccccc23)cc1	none
CC[C@@H](C(=O)[C@@H](C)[C@@H](O)[C@H](C)CCc1ccc(C)c(O)c1C(=O)O)[C@H]1O[C@](CC)([C@H]2CC[C@](O)(CC)[C@H](C)O2)C[C@@H]1C	V1aR counter 42, OXTR ag 32 (no result: TRPML3 ag, zfTRPN1 agonist)
CC1(C)CC(NCCN2CCN(C3=CC(=C(C#N)C#N)CC(C)(C)C3)CC2)=CC(=C(C#N)C#N)C1	none
CC(=O)Nc1ccc(Sc2ncccc2C(=O)Nc2ccc(OC(F)(F)F)cc2)cn1	V1aR counter 67, TRPML3 ag 31, OXTR ag 71, zfTRPN1 agonist 48
Cn1c(SCC#N)nnc1-c1cccnc1	none
N=C1/C(=C\c2coc3ccc(O)cc3c2=O)C(=O)N=C2SC=CN12	V1aR counter 42, TRPML3 ag 18, OXTR ag 47, zfTRPN1 agonist 84
CN(C)c1ccc(/C=C(/C#N)C(=O)NCc2ccccc2)o1	V1aR counter 23, TRPML3 ag 20, OXTR ag 20, zfTRPN1 agonist 20
Cc1[nH]c2ccccc2c1C(=O)CSc1ccc(Cl)cc1	none
C=CCN1C(c2cccc(C(F)(F)F)c2)=CS/C1=C(/C#N)c1nnc(N2CCOCC2)n1-c1ccccc1	TRPML3 ag 61, zfTRPN1 agonist 22
CN1/C(=C\C=C2/SC(=S)N(CC(=O)O)C2=O)C(C)(C)c2ccccc21	V1aR counter 148, TRPML3 ag 12, OXTR ag 111, zfTRPN1 agonist 41
COc1ccc(/C=C2\SC(=S)N(CCC(=O)N3CCCCC3)C2=O)cc1	none (no result: TRPML3 ag, zfTRPN1 agonist)
COC(=O)C1=NN(C(=O)c2cccc(Br)c2)C(O)(c2ccc(Cl)cc2)C1 (stereo unspecified)	zfTRPN1 agonist 21
